Laboratory results as given in ChEMBL document CHEMBL1240379, “Combined ramR mutation and presence of a Tn1721-associated tet(A) variant in a clinical isolate of Salmonella enterica serovar Hadar resistant to tigecycline” (2010).
In brackets after ≈: the same amount, converted by molar mass.

Assays:
[1] = tested on: Escherichia coli; experiment: Antibacterial activity against Escherichia coli DH10B expressing Tn1721-tet(A) carrying plasmid SK2 by Etest method; type: functional; conditions: K-12 DH10B
[2] = tested on: Escherichia coli; experiment: Antibacterial activity against Escherichia coli DH10B expressing SK2 plasmid by Etest method; type: functional; conditions: K-12 DH10B
[3] = tested on: Escherichia coli; experiment: Antibacterial activity against Escherichia coli DH10B by Etest method; type: functional; conditions: K-12 DH10B
[4] = tested on: Escherichia coli; experiment: Antibacterial activity against Escherichia coli DH10B harboring Tn1721-tet(A) carrying plasmid by Etest method; type: functional; conditions: K-12 DH10B
[5] = Antibacterial activity against Salmonella enterica serovar Hadar VA5649 by Etest method; type: functional, Salmonella enterica subsp. enterica serovar Hadar
[6] = Antibacterial activity against Salmonella enterica serovar Hadar VA5649 harboring wild type ramR-2313 gene by Etest method; type: functional, Salmonella enterica subsp. enterica serovar Hadar
[7] = Antibacterial activity against Salmonella enterica serovar Hadar VA5649 expressing ACYC177 plasmid by Etest method; type: functional, Salmonella enterica subsp. enterica serovar Hadar
[8] = Antibacterial activity against Salmonella enterica serovar Hadar VA5649 harboring ramR-5649 mutant gene by Etest method; type: functional, Salmonella enterica subsp. enterica serovar Hadar
[9] = Antibacterial activity against Salmonella enterica serovar Hadar VA5649 harboring wild type ramR-2313 gene by both microdilution assay; type: functional, Salmonella enterica subsp. enterica serovar Hadar
Outline: (§1)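 Tigecycline MIC by broth microdilution using a commercial tigecycline panel with freshly prepared Mueller-Hinton II broth less than 12 h old. Susceptible, intermediate or resistant category assigned by EUCAST clinical breakpoints.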

[10] = Antibacterial activity against Salmonella enterica serovar Hadar VA5649 by both microdilution assay; type: functional, Salmonella enterica subsp. enterica serovar Hadar; outline: as §1
[11] = tested on: Escherichia coli; experiment: Antibacterial activity against Escherichia coli DH10B expressing SK2 plasmid by broth microdilution assay; type: functional; conditions: K-12 DH10B
Outline: (§2)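 MIC by broth microdilution on a commercial ready-made drug panel, using freshly prepared Mueller-Hinton II broth (under 12 h old). MIC categories interpreted against EUCAST clinical breakpoints (susceptible, intermediate or resistant).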

[12] = tested on: Escherichia coli; experiment: Antibacterial activity against Escherichia coli DH10B by broth microdilution assay; type: functional; conditions: K-12 DH10B; outline: as §2
[13] = tested on: Salmonella enterica; experiment: Antibacterial activity against wild type Salmonella enterica TY2313 by broth microdilution assay; type: functional; outline: as §2
[14] = tested on: Escherichia coli; experiment: Antibacterial activity against Escherichia coli DH10B expressing Tn1721-tet(A) carrying plasmid SK2 by broth microdilution assay; type: functional; conditions: K-12 DH10B; outline: as §1
[15] = Antibacterial activity against Salmonella enterica serovar Hadar VA5649 expressing ACYC177 plasmid by both microdilution assay; type: functional, Salmonella enterica subsp. enterica serovar Hadar; outline: as §1
[16] = tested on: Escherichia coli; experiment: Antibacterial activity against Escherichia coli DH10B harboring Tn1721-tet(A) carrying plasmid by broth microdilution assay; type: functional; conditions: K-12 DH10B; outline: as §1
[17] = Antibacterial activity against Salmonella enterica serovar Hadar VA5649 harboring ramR-5649 mutant gene by both microdilution assay; type: functional, Salmonella enterica subsp. enterica serovar Hadar; outline: as §1
[18] = tested on: Salmonella enterica; experiment: Antibacterial activity against wild type Salmonella enterica TY2313 by Etest method; type: functional

## CN(C)c1ccc(O)c2c1C[C@H]1C[C@H]3[C@H](N(C)C)C(O)=C(C(N)=O)C(=O)[C@@]3(O)C(O)=C1C2=O [MINOCYCLINE]
[1]
  MIC: 8 µg/mL (≈ 17.5 µM)
[2]
  MIC: 0.75 µg/mL (≈ 1.64 µM)
[3]
  MIC: 0.75 µg/mL (≈ 1.64 µM)
[4]
  MIC: 8 µg/mL (≈ 17.5 µM)
[5]
  MIC: 32 µg/mL (≈ 69.9 µM)

## O=C(O)c1cn(C2CC2)c2cc(N3CCNCC3)c(F)cc2c1=O [CIPROFLOXACIN]
[6]
  MIC: 0.25 µg/mL (≈ 0.754 µM)
[7]
  MIC: 1 µg/mL (≈ 3.02 µM)
[8]
  MIC: 1 µg/mL (≈ 3.02 µM)
[5]
  MIC: 1 µg/mL (≈ 3.02 µM)

## CN(C)c1cc(NC(=O)CNC(C)(C)C)c(O)c2c1C[C@H]1C[C@H]3[C@H](N(C)C)C(O)=C(C(N)=O)C(=O)[C@@]3(O)C(O)=C1C2=O [TIGECYCLINE]
[9]
  MIC: 2 µg/mL (≈ 3.41 µM)
[10]
  MIC: 16 µg/mL (≈ 27.3 µM)
[11]
  MIC: 0.065 µg/mL (≈ 0.111 µM)
[12]
  MIC: 0.065 µg/mL (≈ 0.111 µM)
[13]
  MIC: 0.25 µg/mL (≈ 0.427 µM)
[14]
  MIC: 0.25 µg/mL (≈ 0.427 µM)
[15]
  MIC: 16 µg/mL (≈ 27.3 µM)
[16]
  MIC: 0.25 µg/mL (≈ 0.427 µM)
[17]
  MIC: 16 µg/mL (≈ 27.3 µM)

## O=C(N[C@H](CO)[C@H](O)c1ccc([N+](=O)[O-])cc1)C(Cl)Cl [CHLORAMPHENICOL]
[18]
  MIC: 2 µg/mL (≈ 6.19 µM)
[6]
  MIC: 2 µg/mL (≈ 6.19 µM)
[7]
  MIC: 8 µg/mL (≈ 24.8 µM)
[8]
  MIC: 8 µg/mL (≈ 24.8 µM)
[5]
  MIC: 8 µg/mL (≈ 24.8 µM)
